4 compounds from ChEMBL document CHEMBL3421595, “Design and Synthesis of New α-Naphthoflavones as Cytochrome P450 (CYP) 1B1 Inhibitors To Overcome Docetaxel-Resistance Associated with CYP1B1 Overexpression” (J Med Chem, 2015) can be followed below.

Series [1] concerns MCF7. In words: Cytotoxicity against human MCF7 cells over-expressing CYP1B1 after 48 hrs by MTT assay. Conditions: MCF7, 48 h. The class given is functional, cell-based. In a few lines:
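CYP1B1-expressing MCF-7 (MCF-7/1B1) made by exposing parental cells to 10 nM TCDD for 96 h, with daily renewal of medium containing fresh 10 nM TCDD. Standard MTT assay, 48 h exposure to docetaxel alone or combined with a CYP1B1 inhibitor (5 or 10 μM). Wells with inhibitor alone (10 μM) served as negative control. Five concentrations, four replicate wells each, three plates.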
For orientation: Tetrazolium dyes change colour on reduction, which living cells bring about.

The subject of series [2] is MCF7. In words: Cytotoxicity against human MCF7 cells after 48 hrs by MTT assay. It is filed as functional, cell-based. As to conditions: MCF7, 48 h. In a few lines:
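MCF-7 cells grown in RPMI-1640 with 10% FBS at 37 °C, 5% CO2 and subcultured every 3 days at 1:5. Standard MTT assay with a 48 h exposure to freshly prepared docetaxel. Five concentrations per plate, four replicate wells each, three replicate plates. Viability is percent surviving cells relative to control. IC50 is the average of three parallel experiments.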

Series [3] has as its system MCF7. As to the kind of experiment: Resistance index, ratio of IC50 for human MCF7 cells over-expressing CYP1B1 to IC50 for human MCF7 cells. The class given is functional.
For series [4], the target named is T1, Cytochrome P450 1B1 (Homo sapiens, UniProt Q16678).
T1 sequence (Q16678 whole entry): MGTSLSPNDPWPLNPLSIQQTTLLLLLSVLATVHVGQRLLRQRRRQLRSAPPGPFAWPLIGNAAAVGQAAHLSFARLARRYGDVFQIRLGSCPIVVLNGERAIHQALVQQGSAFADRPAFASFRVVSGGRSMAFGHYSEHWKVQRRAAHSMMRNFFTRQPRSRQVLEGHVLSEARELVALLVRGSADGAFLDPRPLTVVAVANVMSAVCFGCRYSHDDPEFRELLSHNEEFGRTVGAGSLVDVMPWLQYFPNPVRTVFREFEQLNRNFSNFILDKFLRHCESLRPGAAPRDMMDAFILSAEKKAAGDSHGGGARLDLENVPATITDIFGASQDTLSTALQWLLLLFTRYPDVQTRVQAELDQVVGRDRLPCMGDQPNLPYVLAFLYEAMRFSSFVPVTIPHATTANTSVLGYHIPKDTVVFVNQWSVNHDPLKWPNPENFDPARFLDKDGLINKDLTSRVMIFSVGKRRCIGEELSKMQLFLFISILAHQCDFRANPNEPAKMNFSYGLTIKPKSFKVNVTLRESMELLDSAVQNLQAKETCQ
As to the kind of experiment: Inhibition of human CYP1B1 assessed as reduction in 7-ethoxyresorufin O-deethylation activity by fluorescence based EROD assay. In a few lines: (§1)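 Recombinant human CYP1B1, 1A1 and 1A2 in a standard EROD assay. NADPH regeneration system: 1.3 mM NADP+, 3.3 mM G-6-P, 0.5 U/mL G6-PD. Incubation time 35 min for CYP1B1, 15 min for 1A1 and 50 min for 1A2. IC50 by Probit analysis; selectivity taken as the ratio of IC50 values.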

Series [5] concerns the target T2, Cytochrome P450 1A1 (Homo sapiens, UniProt P04798).
T2 sequence (P04798 whole entry): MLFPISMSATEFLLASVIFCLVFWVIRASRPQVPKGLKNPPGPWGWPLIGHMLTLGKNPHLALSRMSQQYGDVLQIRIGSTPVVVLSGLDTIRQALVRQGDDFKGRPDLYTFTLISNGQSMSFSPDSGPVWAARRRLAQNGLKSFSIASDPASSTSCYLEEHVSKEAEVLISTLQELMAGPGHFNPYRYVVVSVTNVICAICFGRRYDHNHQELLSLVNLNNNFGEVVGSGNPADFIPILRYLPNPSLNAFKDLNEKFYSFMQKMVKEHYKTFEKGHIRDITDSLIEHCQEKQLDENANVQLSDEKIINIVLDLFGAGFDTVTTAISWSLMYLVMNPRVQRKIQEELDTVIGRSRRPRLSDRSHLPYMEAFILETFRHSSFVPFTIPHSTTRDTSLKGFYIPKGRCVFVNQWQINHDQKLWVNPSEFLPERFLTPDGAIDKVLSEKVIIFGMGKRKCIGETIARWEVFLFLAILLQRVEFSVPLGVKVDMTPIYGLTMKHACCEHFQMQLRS
In words: Inhibition of human CYP1A1 assessed as reduction in 7-ethoxyresorufin O-deethylation activity by fluorescence based EROD assay. The class given is ADME. The method in brief: (§2)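 Recombinant human CYP1B1, 1A1 and 1A2 in a standard EROD assay. 7-Ethoxyresorufin fixed at 150 nM. NADPH regeneration system: 1.3 mM NADP+, 3.3 mM G-6-P, 0.5 U/mL G6-PD. Incubation time 35 min for CYP1B1, 15 min for 1A1 and 50 min for 1A2. Resorufin fluorescence read at ex 545 / em 590 nm. IC50 by Probit analysis; selectivity taken as the ratio of IC50 values.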

In series [6] the target is T3, Cytochrome P450 1A2 (Homo sapiens, UniProt P05177).
T3 sequence (P05177 whole entry): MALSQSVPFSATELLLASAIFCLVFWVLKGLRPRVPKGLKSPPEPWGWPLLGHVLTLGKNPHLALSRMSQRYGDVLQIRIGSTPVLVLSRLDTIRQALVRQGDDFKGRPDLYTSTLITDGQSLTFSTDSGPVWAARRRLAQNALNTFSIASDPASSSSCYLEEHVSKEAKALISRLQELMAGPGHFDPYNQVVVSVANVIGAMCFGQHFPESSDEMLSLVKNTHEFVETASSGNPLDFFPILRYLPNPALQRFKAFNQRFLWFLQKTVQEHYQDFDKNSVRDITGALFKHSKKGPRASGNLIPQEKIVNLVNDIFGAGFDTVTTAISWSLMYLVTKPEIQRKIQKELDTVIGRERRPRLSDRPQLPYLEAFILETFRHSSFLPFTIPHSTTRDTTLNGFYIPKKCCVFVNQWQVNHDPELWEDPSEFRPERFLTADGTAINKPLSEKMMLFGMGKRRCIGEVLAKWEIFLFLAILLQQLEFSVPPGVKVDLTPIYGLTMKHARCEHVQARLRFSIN
As to the kind of experiment: Inhibition of human CYP1A2 assessed as reduction in 7-ethoxyresorufin O-deethylation activity by fluorescence based EROD assay. The class given is ADME. In a few lines: as §1

Series [7] is filed under the species Homo sapiens. As to the kind of experiment: Selectivity index, ratio of IC50 for human CYP1A1 to IC50 for human CYP1B1. In a few lines: as §2
The species named for series [8] is Homo sapiens. As to the kind of experiment: Selectivity index, ratio of IC50 for human CYP1A2 to IC50 for human CYP1B1. In a few lines:
as §2

The target in series [9] is T1, Cytochrome P450 1B1. As to the kind of experiment: Potency index, ratio of IC50 for ANF to IC50 for compound against human CYP1B1 assessed as reduction in 7-ethoxyresorufin O-deethylation activity by fluorescence based EROD assay. Conditions: read-out: Ratio IC50. The method in brief: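 Recombinant human CYP1B1 EROD assay with 150 nM 7-ethoxyresorufin. NADPH regeneration system (1.3 mM NADP+, 3.3 mM G-6-P, 0.5 U/mL G6-PD) replaced NADPH. Incubated 35 min; resorufin fluorescence read at ex 545/em 590 nm. IC50 by Probit analysis. ANF was the positive control in the same assay, and the index divides its IC50 by the compound's IC50.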

By IC50 is commonly meant the concentration that gives 50% inhibition. On to `CC(=O)O[C@@]12CO[C@@H]1C[C@H](O)[C@@]1(C)C(=O)[C@H](O)C3=C(C)[C@@H](OC(=O)[C@H](O)[C@@H](NC(=O)OC(C)(C)C)c4ccccc4)C[C@@](O)([C@@H](OC(=O)c4ccccc4)[C@H]21)C3(C)C.O.O.O` [DOCETAXEL], for which the half-inhibitory concentration (IC50) was 140000 nM in series [1] and 27600 nM in series [2]. Further, the “Ratio IC50” value in series [3] stood at 5.
For the compound `COc1ccc(OC)c2c1c(OC)cc1c(=O)cc(-c3ccccc3)oc12`, the concentration for half-maximal inhibition (IC50) in series [4] is 0.2 nM; in [5], 4.8 nM; in series [6], 16.1 nM. The Ratio IC50 in series [7] was determined as 24; in [8], 81. In [9], the selectivity ratio turned out to be 6.
For the compound `COc1ccccc1-c1cc(=O)c2cc(OC)c3c(OC)ccc(OC)c3c2o1`, the figures for the IC50 in series [4], in [5] and in series [6] were 9 nM, 18.8 nM and 13.5 nM, respectively. Besides, the values for the Ratio IC50 in series [7] and in series [8] were 2.1 and 1.5, respectively.
For the compound `COc1ccc(OC)c2c1c(OC)cc1c(=O)cc(-c3ccc(Cl)cc3)oc12`, the 50% inhibitory concentration (IC50) in [4] amounted to 0.2 nM; in series [5], 1.8 nM; in [6], 27.7 nM. Besides, the Ratio IC50 in series [7] amounted to 9; in series [8], 139.
